Each structure is given as a SMILES string. Values after ≈ are worked out from the molar mass of the structure shown. Active and inactive are the calls of the source. No cut-off for these calls is given here. Some results are limits rather than exact numbers.

The values below come from ChEMBL document CHEMBL5236612, “Heterobivalent Inhibitors of Acetyl-CoA Carboxylase: Drug Target Residence Time and Time-Dependent Antibacterial Activity” (J Med Chem, 2022).

For assay [1], the system named is Escherichia coli. Nature of the assay: Antibacterial activity against acrAB knockout Escherichia coli MG1655 incubated for 24 hrs by microbroth dilution method. The assay is classed as functional. On the technique in general: Dilution methods test growth across graded concentrations, often in twofold steps.
In assay [2] the test system is Escherichia coli. Put plainly: Synergistic antibacterial activity against Escherichia coli harbouring TolC-deficient mutant assessed as fractional inhibitory concentration index at […] in presence of PMBN. The assay is classed as functional. Conditions: dose 0.025 µM.
In assay [3] the test system is Escherichia coli. Put plainly: Additive antibacterial activity against Escherichia coli harbouring TolC-deficient mutant assessed as fractional inhibitory concentration index. The assay is classed as functional. A digest of the protocol: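 Checkerboard MIC of two compounds combined against tolC-knockout E. coli, without PMBN; FIC index derived from combination MICs.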

Assay [4] can be described thus: Inhibition of Escherichia coli ACC expressed in Escherichia coli BLR(DE3) cells.
Assay [5] has as its system Escherichia coli. Nature of the assay: Displacement of 11-(4-(22-(2,4-dibromo-3-(2,7-diaminopyrido[2,3-d]pyrimidin-6-yl)phenoxy)-5,8,11,14,17,20-hexaoxadocos-1-yl)-1H-1,2,3-triazol-1-yl)-N-((1S)-3-(((2S)-3-methyl-1-((3R,4S)-4-methyl-2,5-dioxopyrrolidin-3-yl)-1-oxobutan-2-yl)amino)-3-oxo-1-phenylpropyl)undecanamide from Escherichia coli ACC expressed in Escherichia coli BL21(DE3) pLysS at 100 uM preincubated for 1 hr followed by compound addition by LC-MS/MS method. A digest of the protocol: (§1)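 Purified E. coli ACC (1 μM), in 100 mM HEPES pH 8.0 with 15 mM KHCO3 and 20 mM MgCl2, was held 1 h at 22 °C with equimolar heterobivalent inhibitor. Competitor was then added: 100 μM of one warhead alone, or 50 μM each of both warheads together. At timed points, aliquots were spun through G-25 gel filtration columns in 10 mM ammonium formate pH 8.0. Flow-through was denatured in 50% MeCN and bound inhibitor quantified by LC-MS/MS. Dissociation rate came from a single-exponential fit.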

The test system of assay [6] is Escherichia coli. Put plainly: Antibacterial activity against Escherichia coli incubated for 24 hrs in presence of PMBN by microbroth dilution method. It counts as functional.
Assay [7] deals with Escherichia coli. Nature of the assay: Antibacterial activity against tolC knockout Escherichia coli incubated for 24 hrs in presence of PMBN by microbroth dilution method. It counts as functional.
Assay [8] concerns Escherichia coli. Nature of the assay: Antibacterial activity against Escherichia coli K12 incubated for 24 hrs by microbroth dilution method. It counts as functional.
Assay [9] in a line: Inhibition of Escherichia coli ACC expressed in Escherichia coli BL21(DE3) pLysS incubated for 45 mins in presence of ATP and acetyl coA by fluorescence polarization assay. A digest of the protocol:
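E. coli BC (1 nM), biotinylated BCCP (2 nM) and CT (1 nM), His-tag purified then size-exclusion purified, preincubated with inhibitor in 100 mM HEPES pH 8.0, 15 mM KHCO3, 20 mM MgCl2. ADP detected by Transcreener fluorescence polarization; Morrison fit for Ki when tight binding; triplicate.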
On the technique in general: In fluorescence polarisation assays a small probe gives low polarisation when free and higher when bound to something large.

The subject of assay [10] is Escherichia coli. Put plainly: Displacement of 11-(4-(22-(2,4-dibromo-3-(2,7-diaminopyrido[2,3-d]pyrimidin-6-yl)phenoxy)-5,8,11,14,17,20-hexaoxadocos-1-yl)-1H-1,2,3-triazol-1-yl)-N-((1S)-3-(((2S)-3-methyl-1-((3R,4S)-4-methyl-2,5-dioxopyrrolidin-3-yl)-1-oxobutan-2-yl)amino)-3-oxo-1-phenylpropyl)undecanamide from Escherichia coli ACC expressed in Escherichia coli BL21(DE3) pLysS at 50 uM preincubated for 1 hr in presence of 6-(2,6-dibromophenyl)pyrido[2,3-d]pyrimidine-2,7-diamine followed by compound addition by LC-MS/MS method. A digest of the protocol:
as §1

The test system of assay [11] is Escherichia coli. Put plainly: Antibacterial activity against tolC knockout Escherichia coli incubated for 24 hrs by microbroth dilution method. The assay is classed as functional.
Assay [12] has as its system Escherichia coli. Nature of the assay: Antibacterial activity against acrAB knockout Escherichia coli MG1655 incubated for 24 hrs in presence of PMBN by microbroth dilution method. The assay is classed as functional.
Assay [13] has as its system Escherichia coli. Put plainly: Displacement of 11-(4-(22-(2,4-dibromo-3-(2,7-diaminopyrido[2,3-d]pyrimidin-6-yl)phenoxy)-5,8,11,14,17,20-hexaoxadocos-1-yl)-1H-1,2,3-triazol-1-yl)-N-((1S)-3-(((2S)-3-methyl-1-((3R,4S)-4-methyl-2,5-dioxopyrrolidin-3-yl)-1-oxobutan-2-yl)amino)-3-oxo-1-phenylpropyl)undecanamide from Escherichia coli ACC expressed in Escherichia coli BL21(DE3) pLysS at 50 uM preincubated for 1 hr in presence of Moiramide-B followed by compound addition by LC-MS/MS method. A digest of the protocol: as §1

A short description of assay [14]: Inhibition of Escherichia coli ACC incubated for 5 mins. A digest of the protocol:
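ACC reconstituted from 1 nM BC, 2 nM biotinylated BCCP and 1 nM CT (His-tagged E. coli proteins) in 100 mM HEPES pH 8.0 with 15 mM KHCO3 and 20 mM MgCl2. Enzyme was mixed with inhibitor or DMSO, and reactions were started with 10 μM ATP and 200 μM acetyl-CoA. ADP formed was read by Transcreener fluorescence polarization after a 45 min endpoint.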

As for `C/C=C/C=C/C(=O)N[C@@H](CC(=O)N[C@H](C(=O)[C@@H]1C(=O)NC(=O)[C@H]1C)C(C)C)c1ccccc1`, the MIC in assay [1] is 25 µM (≈ 11.3 µg/mL); in [6], 3.13 µM; in assay [7], 0.1 µM; in assay [8] it was over 25 µM; in [11], 1.56 µM (≈ 0.708 µg/mL); in [12], 0.39 µM. Also, in assay [2], the FIC is on record as 0.38. For the same compound, the “fractional inhibitory concentration index (FICI)” value in assay [3] was determined as 0.5. Besides, the half-maximal inhibitory concentration (IC50) in [4] came to 6 nM; in [9] it was 4.5 nM. The outcome in [5] was inactive. Also, the result in [10] was Active.
For `Nc1ncc2cc(-c3c(Br)cccc3Br)c(N)nc2n1`, the outcome in assay [13] was Active. In addition, the “fractional inhibitory concentration index (FICI)” value in [3] turned out to be 0.5. Besides, in [5], the result was inactive. In assay [14], this compound displayed an IC50 of under 5 nM. Also, in assay [11], the lowest concentration to inhibit growth (MIC) was 1.56 µM (≈ 0.616 µg/mL).

As usually defined, the MIC is the lowest concentration found to suppress growth. What is called IC50 is the concentration at which inhibition is half-maximal.
